In the data set the target is T1, OCT1 (Homo sapiens, UniProt O15245).
T1 sequence (O15245 1-554): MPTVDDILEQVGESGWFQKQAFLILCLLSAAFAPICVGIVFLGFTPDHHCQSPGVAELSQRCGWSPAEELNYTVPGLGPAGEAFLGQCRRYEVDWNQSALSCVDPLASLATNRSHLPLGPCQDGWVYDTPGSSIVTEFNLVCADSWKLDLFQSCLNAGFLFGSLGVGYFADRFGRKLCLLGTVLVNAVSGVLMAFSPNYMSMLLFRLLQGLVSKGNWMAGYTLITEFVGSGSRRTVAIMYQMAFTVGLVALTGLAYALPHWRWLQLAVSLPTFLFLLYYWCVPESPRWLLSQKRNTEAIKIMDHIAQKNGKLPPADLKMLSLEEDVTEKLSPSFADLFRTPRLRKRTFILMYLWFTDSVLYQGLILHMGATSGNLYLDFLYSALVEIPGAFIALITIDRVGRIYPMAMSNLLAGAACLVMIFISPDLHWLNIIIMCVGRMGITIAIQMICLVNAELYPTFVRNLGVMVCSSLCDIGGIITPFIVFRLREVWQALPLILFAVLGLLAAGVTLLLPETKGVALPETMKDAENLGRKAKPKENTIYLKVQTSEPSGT
In words: Raloxifene as a substrate for uptake transporters. It is filed as in vitro ADME. As to conditions: raloxifene 1, 10 μM, 2, 20 min, two‐fold cutoff. Put shortly:
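Uptake of test compound (1 and 10 μM, 2 and 20 min) measured in transporter-expressing HEK293 or MDCKII cells or inside-out membrane vesicles. Run with positive-control probe substrates and inhibitors, plus empty-vector or untransfected control cells. Fold-accumulation relative to control cells judged against a two-fold cutoff for substrate status.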

For the molecule `O=C(c1ccc(OCCN2CCCCC2)cc1)c1c(-c2ccc(O)cc2)sc2cc(O)ccc12` [Raloxifene, raloxifene, reference compound], the “fold‐accumulation” value was 1.13–1.52.

The values above are taken from PMC10582660 (Clinical and Translational Science, 2023).
